According to ChEMBL document CHEMBL1268860, “Revision of the Structures of 1,5-Dihydroxy-3,8-epoxyvalechlorine, Volvaltrate B, and Valeriotetrate C from Valeriana jatamansi and V. officinalis” (J Nat Prod, 2010):

Columns and labels:
Assay type in all cases: functional, cell-based
Bel-7402 = test: Cytotoxicity against human Bel7402 cells after 24 hrs by MTT assay; conditions: Bel-7402, 24 h
Procedure, shortened: (§1)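 Cell lines from ATCC, seeded at 3000 cells per well and left 24 h before exposure to a range of compound concentrations. After 24 h of exposure, MTT was added and the plates were incubated another 24 h. Viability was read as absorbance at 570 nm, and IC50 values were calculated from these readings. Paclitaxel served as the positive control.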

HCT-8 = test: Cytotoxicity against human HCT8 cells after 24 hrs by MTT assay; conditions: HCT-8, 24 h; procedure, shortened: as §1
[1] = Cytotoxicity against human PC3M cells after 24 hrs by MTT assay; conditions: PC-3M; procedure, shortened: as §1
A549 = test: Cytotoxicity against human A549 cells after 24 hrs by MTT assay; conditions: A549, 24 h; procedure, shortened: as §1

Row | SMILES | IC50 (Bel-7402) | IC50 (HCT-8) | IC50 [1] | IC50 (A549)
1 | C=C1[C@H]2O[C@@H](O)[C@@H]3[C@](CCl)(O2)[C@@H](OC(C)=O)C[C@]13O | > 10 µM | > 10 µM | > 10 µM | > 10 µM
2 | C=C1[C@H]2O[C@@H](OCC)[C@@H]3[C@](CCl)(O2)[C@@H](OC(C)=O)C[C@]13O | > 10 µM | > 10 µM | > 10 µM | > 10 µM
3 | C=C1[C@H]2O[C@H](OCC)[C@@H]3[C@](CCl)(O2)[C@@H](OC(C)=O)C[C@]13O | > 10 µM | > 10 µM | > 10 µM | > 10 µM
4 | C=C1[C@H]2O[C@@H](OC)[C@@H]3[C@](CCl)(O2)[C@@H](OC(C)=O)C[C@]13O | > 10 µM | > 10 µM | > 10 µM | > 10 µM
5 | C=C1[C@H]2O[C@H](OC)[C@@H]3[C@](CCl)(O2)[C@@H](OC(C)=O)C[C@]13O | > 10 µM | > 10 µM | > 10 µM | > 10 µM
6 | CC(=O)O[C@H]1C[C@]2(O)C(COC(=O)[C@H](OC(=O)CC(C)C)C(C)C)=CO[C@@H](OC(=O)CC(C)C)[C@@H]2[C@@]1(O)CCl [VOLVALTRATE B] | 6.1 µM | 3.2 µM | 2 µM | 8.5 µM
